Laboratory results from ChEMBL document CHEMBL4017546, “Small-Molecule Inhibitors of the CD40-CD40L Costimulatory Protein-Protein Interaction” (J Med Chem, 2017).
Converted amounts (≈) assume the structure as drawn. The source made the active and inactive calls. The calls are words filed in the database; no cut-off is given here.

Columns and labels:
CD40-CD40L [1] = target: T1, CD40-CD40L (Homo sapiens, UniProt P25942+P29965); test: Ratio of IC50 for human Fc-conjugated CD40/FLAG-tagged biotinylated CD40L costimulatory protein-protein interaction in presence of Triton-X 100 to IC50 for human Fc-conjugated CD40/FLAG-tagged biotinylated CD40L costimulatory protein-protein interaction in absence of Triton-X 100; type: protein assay
In short: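 CD40-Fc (0.3 µg/mL) coated, FLAG-CD40L (0.02 µg/mL) binding, 1 h, anti-FLAG HRP/TMB read at 450 nm. Run with and without the non-ionic detergent Triton X-100 at 0.01% to test for colloidal aggregation. IC50 taken from log inhibitor vs. response fits in each condition.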
Target sequence in this assay (P25942 21-277 limits assumed): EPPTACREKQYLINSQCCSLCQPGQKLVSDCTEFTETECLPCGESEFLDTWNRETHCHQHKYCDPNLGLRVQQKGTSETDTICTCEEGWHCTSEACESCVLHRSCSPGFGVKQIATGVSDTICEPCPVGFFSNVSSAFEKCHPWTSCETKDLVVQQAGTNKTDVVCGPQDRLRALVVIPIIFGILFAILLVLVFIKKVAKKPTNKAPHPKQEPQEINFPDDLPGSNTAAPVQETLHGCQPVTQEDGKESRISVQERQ
Target sequence in this assay (P29965 113-261 partner limits assumed): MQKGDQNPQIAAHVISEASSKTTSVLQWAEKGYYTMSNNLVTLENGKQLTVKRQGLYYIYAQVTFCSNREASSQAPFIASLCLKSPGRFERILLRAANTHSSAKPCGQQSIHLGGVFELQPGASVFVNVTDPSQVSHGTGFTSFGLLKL

CD40-CD40L [2] = target: T1, CD40-CD40L; test: Inhibition of interaction of CD40 in human THP-1 cells with recombinant human CD40L assessed as reduction in CD40L-induced […] upregulation after 48 hrs by DAPI-staining based flow cytometric analysis; type: cell-based
In short: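 THP-1 cells serum-starved 24 h, then stimulated with rhCD154 (MegaCD40L) at 0.5 µg/mL plus graded compound in FBS-free RPMI for 48 h at 37°C, 5% CO2. Stained for HLA-DR, then DAPI just before flow cytometry. Marker quantified in live (DAPI-negative) cells.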
Target sequence in this assay (P25942 21-277 limits assumed): as the sequence (P25942 21-277 limits assumed) above
Target sequence in this assay (P29965 113-261 partner limits assumed): as the sequence (P29965 113-261 partner limits assumed) above

CD40-CD40L [3] = target: T1, CD40-CD40L; test: Inhibition of human Fc-conjugated CD40/FLAG-tagged biotinylated CD40L costimulatory protein-protein interaction incubated for 1 hr by ELISA-type assay
[4] = Inhibition of human Fc-conjugated TNF-R/FLAG-tagged biotinylated TNFalpha protein-protein interaction incubated for 1 hr by ELISA-type assay
CD40-CD40L [5] = target: T1, CD40-CD40L; test: Inhibition of interaction of CD40 (unknown origin) transfected in HEK Blue cells with recombinant human CD40L assessed as reduction in CD40L-induced NF-kappaB activation after 18 hrs by spectrophotometry based SEAP reporter gene assay; type: cell-based
THP-1 [6] = test: Cytotoxicity against human THP1 cells assessed as reduction in cell viability at 100 uM after 48 hrs by MTT assay; type: cell-based; conditions: thp-1, 48 h
In short: (§1)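 THP-1 cells grown in RPMI-1640 with 10% FBS, starved 24 h in FBS-free medium, then seeded at 50,000 cells/well with compounds diluted in the same medium. Incubated 48 h at 37°C, MTT added for a further half hour, formazan read at 490 nm. Data converted to percent inhibition; duplicate or triplicate wells, at least three independent experiments.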

Salmonella typhimurium = test: Mutagenicity in Salmonella typhimurium TA100 up to 500 uM measured daily up to day 6 by Ames test; type: toxicity; conditions: salmonella enterica subsp. enterica serovar typhimurium
In short: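 Muta-Chromplate Ames format with S. typhimurium TA-100, reconstituted and grown overnight (16–18 h) at 37°C, then added to reaction mixture with compound at 0.1 to 500 μM (DMSO ≤2.5% final). Plated one plate per condition, incubated at 37°C, positive wells counted daily. Controls were background, NaN3 positive and sterility plates; significance from the manufacturer's tables.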

CD40-CD40L [7] = target: T1, CD40-CD40L; test: Inhibition of interaction of CD40 in human B cells with recombinant human CD40L assessed as reduction in CD40L-induced cell proliferation after 48 hrs by BrdU incorporation-based ELISA
In short: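 CD19+ B cells from healthy-donor PBMC (magnetic bead selection, >90% CD19+) at 2 × 10^5 cells/mL in IMDM with 10% FBS, ITS and rhIL-4 at 0.2 µg/mL. Activated with rhCD154 (MegaCD40L) at 0.1 µg/mL plus graded compound for 48 h. BrdU then added for another 48 h; incorporation read by colorimetric ELISA.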
Target sequence in this assay (P25942 21-277 limits assumed): as the sequence (P25942 21-277 limits assumed) above
Target sequence in this assay (P29965 113-261 partner limits assumed): as the sequence (P29965 113-261 partner limits assumed) above

CD40-CD40L [8] = target: T1, CD40-CD40L; test: Inhibition of interaction of CD40 in promoter/enhancer region of aicda-fused Ds-Red reporter transfected human B cells with recombinant human CD40L assessed as reduction in CD40L/IL-4-induced B cell activation by measuring AID expression after 2 days by flow cytometric analysis
In short: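 Primary human B cells transduced by spinoculation (1.5 h, 2,500g, 32°C, polybrene 8 µg/mL) with aicda promoter/enhancer–DsRed lentivirus. Cells at 1.25 × 10^5/mL in IMDM with 10% FBS, stimulated with IL-4 and CD40L (each 0.2 µg/mL) plus graded compound for 2 days at 37°C. DsRed read by flow cytometry. Anti-CD40L mAb 33.3 nM and CpG 1 µg/mL as controls; n=3.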

[9] = Elimination half life in C57BL6 mouse at 60 mg/kg, sc administered as single dose measured up to 24 hrs by HPLC analysis; type: ADME, organism-based; conditions: in vivo, read-out: beta t1/2 (converted)
In short: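 Single s.c. dose of 1.6 mg/mouse (~60 mg/kg) in 250 µL 20% w/v HPβCD to male C57BL/6 mice, 10 weeks old (n = 4). Tail blood (50 µL) drawn at 0, 0.5, 1, 2, 4, 6 and 24 h. Plasma quantified by C18 HPLC (60:40 water:acetonitrile with 2.0 mM ammonium acetate, 254 nm), calibration linear over 1 to 500 µg/mL.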

Mus musculus [10] = test: In vivo inhibition of alloantigen-induced T cell response in sc dosed BALB/c mouse injected with DBA-2 mouse splenocytes assessed as reduction in splenocyte-mediated increase in draining popliteal lymph node cells administered as bid from 1 day before alloantigen challenge to 3 days post alloantigen challenge; type: functional, organism-based
In short: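 Female BALB/c recipients (10–12 weeks) got a footpad injection of 1 × 10^7 splenocytes from male DBA-2 donors. Compound given s.c. at 20–60 mg/kg b.i.d. from day -1 to 3 in 20% HPβCD; MR-1 anti-CD40L (20 mg/kg, days -1 and 0) as positive control. Draining popliteal nodes taken 3 days after challenge and cells counted; n = 3–4 per group, mean ± SD.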

[11] = target: MAC1-CD40L (Homo sapiens) (UniProt P05107+P11215+P29965); test: Inhibition of human Fc-conjugated Mac1/FLAG-tagged biotinylated CD40L protein-protein interaction incubated for 1 hr by ELISA-type assay
Sequence of MAC1-CD40L (Homo sapiens) (P05107 whole entry, looked up, other chains not shown): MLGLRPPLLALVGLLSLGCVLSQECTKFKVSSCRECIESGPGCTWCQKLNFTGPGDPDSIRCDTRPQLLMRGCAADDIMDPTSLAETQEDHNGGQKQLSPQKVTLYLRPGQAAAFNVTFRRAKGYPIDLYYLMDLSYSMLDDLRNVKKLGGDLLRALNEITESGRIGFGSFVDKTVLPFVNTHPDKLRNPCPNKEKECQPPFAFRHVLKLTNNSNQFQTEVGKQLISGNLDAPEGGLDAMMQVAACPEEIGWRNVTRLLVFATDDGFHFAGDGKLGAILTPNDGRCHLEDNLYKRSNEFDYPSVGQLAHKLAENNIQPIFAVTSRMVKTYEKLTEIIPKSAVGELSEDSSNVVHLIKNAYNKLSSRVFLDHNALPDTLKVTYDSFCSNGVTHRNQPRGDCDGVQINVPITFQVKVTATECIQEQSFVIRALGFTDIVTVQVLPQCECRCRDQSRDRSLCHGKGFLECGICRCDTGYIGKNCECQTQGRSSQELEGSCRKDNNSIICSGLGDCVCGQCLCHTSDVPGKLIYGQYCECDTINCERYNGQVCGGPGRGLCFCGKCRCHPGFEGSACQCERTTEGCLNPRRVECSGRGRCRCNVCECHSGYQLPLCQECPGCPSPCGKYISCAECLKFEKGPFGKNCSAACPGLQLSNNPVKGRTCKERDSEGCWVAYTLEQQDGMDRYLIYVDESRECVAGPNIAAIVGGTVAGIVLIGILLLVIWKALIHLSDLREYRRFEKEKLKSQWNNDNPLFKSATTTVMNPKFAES
Sequence of MAC1-CD40L (Homo sapiens) (P29965 whole entry, looked up, other chains not shown): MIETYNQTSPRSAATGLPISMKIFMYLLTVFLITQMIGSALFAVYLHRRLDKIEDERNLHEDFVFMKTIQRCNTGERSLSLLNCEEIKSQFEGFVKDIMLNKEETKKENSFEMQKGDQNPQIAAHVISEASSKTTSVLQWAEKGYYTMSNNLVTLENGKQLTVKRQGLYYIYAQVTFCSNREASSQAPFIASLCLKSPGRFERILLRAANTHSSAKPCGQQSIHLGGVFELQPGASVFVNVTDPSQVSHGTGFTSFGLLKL
In short: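 Fc-conjugated Mac-1 coated overnight at 4°C at 0.4 µg/mL; blocked with PBS/Tween/BSA. FLAG-tagged CD40L at 0.2 µg/mL added with graded compound in HEPES binding buffer (pH 7.2) for 1 h. Detection with anti-FLAG HRP/TMB at 450 nm. Data converted to percent inhibition and fitted to a log inhibitor curve.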

Mus musculus [12] = test: Toxicity in C57BL6 mouse implanted with BALB/c mouse skin graft at 30 mg/kg, sc administered daily for 2 weeks; type: organism-based; conditions: in vivo, 336 h
In short: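 C57BL/6 recipients carried full-thickness BALB/c ear skin grafts on the dorsal thorax. They received CTLA4-Ig 250 μg on days 0, 2, 4 and 6, plus compound at 30 mg/kg s.c. daily in 20% w/v HPβCD over two weeks, and were watched for signs of toxicity. 5–8 mice per group.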

[13] = Solubility of the compound in water; type: physicochemical; conditions: buffer
In short: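 Saturated solution in distilled water, concentration measured by C18 HPLC (60:40 water:acetonitrile, 2.0 mM ammonium acetate, UV 254 nm). Calibration standards were made from known amounts dissolved in 20% w/v aqueous HPβCD. Compounds were tested as triethylamine salts unless stated otherwise.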

THP-1 [14] = test: Cytotoxicity against human THP1 cells assessed as reduction in cell viability at 100 to 200 uM after 48 hrs by MTT assay; type: cell-based; conditions: thp-1, 48 h; in short: as §1
Homo sapiens = organism: Homo sapiens; test: Selectivity ratio of IC50 for human Fc-conjugated TNF-R/FLAG-tagged biotinylated TNFalpha protein-protein interaction to IC50 for human Fc-conjugated CD40/FLAG-tagged biotinylated CD40L costimulatory protein-protein interaction
In short: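 Cell-free plate binding: TNF-R-Fc and CD40-Fc each coated at 0.3 µg/mL. FLAG-tagged TNF-α or CD40L, each at 0.02 µg/mL, added with graded compound for 1 h in HEPES buffer, pH 7.2. Anti-FLAG HRP/TMB detection at 450 nm. IC50s come from log inhibitor fits.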

O=C1OC2(c3ccccc31)c1cc(I)c(O)c(I)c1Oc1c2cc(I)c(O)c1I
Ratio IC50 (CD40-CD40L [1]): 1.04

COC(=O)c1ccc(C(=O)Nc2ccc(-c3ccc(C(=O)Nc4cccc5cccc(S(=O)(=O)O)c45)cc3)cc2)cc1
inhibition (CD40-CD40L [2]): Dose-dependent effect
IC50 (CD40-CD40L [3]): 0.17 µM
inhibition (CD40-CD40L [3]): Dose-dependent effect
IC50 [4]: 992 µM
IC50 (CD40-CD40L [5]): 17.1 µM
inhibition (CD40-CD40L [5]): Dose-dependent effect
Activity (THP-1 [6]): Non-Toxic
Activity (Salmonella typhimurium): Non-Toxic
inhibition (CD40-CD40L [7]): Dose-dependent effect
IC50 (CD40-CD40L [8]): 4.5 µM
inhibition (CD40-CD40L [8]): Dose-dependent effect
half-life [9]: 2 h
inhibition (Mus musculus [10]): Active
inhibition [11]: Active
Activity (Mus musculus [12]): Non-Toxic
solubility [13]: 240 µM (≈ 139 µg/mL)

H-VLQWAEKGYYTMSNN-OH
IC50 (CD40-CD40L [3]): 154 µM

O=C(Nc1ccc(-c2ccc(C(=O)Nc3ccc(C(=O)O)c4ccccc34)cc2)cc1)c1ccc([N+](=O)[O-])cc1
inhibition (CD40-CD40L [2]): Dose-dependent effect
IC50 (CD40-CD40L [3]): 0.36 µM
inhibition (CD40-CD40L [3]): Dose-dependent effect
IC50 [4]: > 1000 µM
IC50 (CD40-CD40L [5]): 9.4 µM
inhibition (CD40-CD40L [5]): Dose-dependent effect
Activity (THP-1 [14]): Toxic
inhibition (CD40-CD40L [7]): Dose-dependent effect
IC50 (CD40-CD40L [8]): 15.9 µM
inhibition (CD40-CD40L [8]): Dose-dependent effect
inhibition [11]: Active
solubility [13]: 17 µM (≈ 9.04 µg/mL)

O=C(Nc1ccc(-c2ccc(C(=O)Nc3ccc(S(=O)(=O)O)c4ccccc34)cc2)cc1)c1ccc([N+](=O)[O-])cc1
IC50 (CD40-CD40L [3]): 2.33 µM
inhibition (CD40-CD40L [3]): Dose-dependent effect
IC50 [4]: 479 µM
Ratio IC50 (Homo sapiens): > 100

CSCC[C@H](NC(=O)[C@@H](NC(=O)[C@H](Cc1ccc(O)cc1)NC(=O)[C@H](Cc1ccc(O)cc1)NC(=O)CNC(=O)[C@H](CCCCN)NC(=O)[C@H](CCCCN)NC(=O)[C@H](C)NC(=O)[C@H](Cc1c[nH]c2ccccc12)NC(=O)[C@H](CCC(N)=O)NC(=O)[C@H](CC(C)C)NC(=O)[C@@H](N)C(C)C)[C@@H](C)O)C(=O)N[C@@H](CCCCN)C(=O)N[C@@H](CO)C(=O)N[C@@H](CC(N)=O)C(=O)O
inhibition (CD40-CD40L [3]): inactive

O=C(Nc1ccc(C(=O)Nc2cccc3cccc(S(=O)(=O)O)c23)cc1)c1ccc([N+](=O)[O-])cc1
IC50 [4]: > 1000 µM
Ratio IC50 (Homo sapiens): > 100
inhibition [11]: Active

O=C(Nc1ccc2c(O)c(/N=N/c3ccc(/N=N\c4ccc(S(=O)(=O)O)cc4)cc3S(=O)(=O)O)c(S(=O)(=O)O)cc2c1)Nc1ccc2c(O)c(/N=N/c3ccc(/N=N\c4ccc(S(=O)(=O)O)cc4)cc3S(=O)(=O)O)c(S(=O)(=O)O)cc2c1
IC50 (CD40-CD40L [3]): 2.26 µM
IC50 (CD40-CD40L [5]): 42.7 µM
inhibition (CD40-CD40L [5]): Dose-dependent effect
inhibition [11]: Active

Nc1ccc(C(=O)Nc2ccc(-c3ccc(C(=O)Nc4cccc5cccc(S(=O)(=O)O)c45)cc3)cc2)cc1
IC50 (CD40-CD40L [3]): 301 µM
IC50 [4]: 887 µM
Ratio IC50 (Homo sapiens): > 100
Activity (THP-1 [14]): Toxic
inhibition [11]: Active

O=C(Nc1ccc(-c2ccc(C(=O)Nc3cccc4cccc(S(=O)(=O)O)c34)cc2)cc1)c1ccc([N+](=O)[O-])cc1
inhibition (CD40-CD40L [2]): Dose-dependent effect
IC50 (CD40-CD40L [3]): 0.31 µM
inhibition (CD40-CD40L [3]): Dose-dependent effect
IC50 [4]: > 1000 µM
IC50 (CD40-CD40L [5]): 10.3 µM
inhibition (CD40-CD40L [5]): Dose-dependent effect
Activity (THP-1 [6]): Non-Toxic
Activity (Salmonella typhimurium): Non-Toxic
inhibition (CD40-CD40L [7]): Dose-dependent effect
IC50 (CD40-CD40L [8]): 13.2 µM
inhibition (CD40-CD40L [8]): Dose-dependent effect
inhibition [11]: Active
solubility [13]: 7 µM (≈ 3.97 µg/mL)

O=C(Nc1ccc(-c2ccc(C(=O)Nc3cccc4cccc(S(=O)(=O)O)c34)cc2)cc1)c1ccc2[nH]nnc2c1
IC50 (CD40-CD40L [3]): 0.99 µM
inhibition (CD40-CD40L [3]): Dose-dependent effect
IC50 [4]: > 1000 µM
Ratio IC50 (Homo sapiens): > 100
